Results reported in ChEMBL document CHEMBL2331343 (Bioorg Med Chem, 2013).
Active and inactive are the calls of the source. The calls are words filed in the database; no cut-off is given here.

What follows are compounds tested against T1, D(1A) dopamine receptor (Homo sapiens, UniProt P21728) (assay: Inhibition of [3H]SCH23390 binding to dopamine D1 receptor (unknown origin) expressed in human HEK293 cells at 10 uM by liquid scintillation counter relative to control). Details: not given.
Type: cell-based
In short: (§1)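 Stably transfected HEK293T D1 membranes, […], duplicate incubation 50 min at 30 °C with [3H]SCH23390 in 50 mM Tris, 4 mM MgCl2, pH 7.4. Nonspecific binding with 10 μM SCH23390. GF/B filtration, scintillation counting.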

T1 sequence (P21728 whole entry): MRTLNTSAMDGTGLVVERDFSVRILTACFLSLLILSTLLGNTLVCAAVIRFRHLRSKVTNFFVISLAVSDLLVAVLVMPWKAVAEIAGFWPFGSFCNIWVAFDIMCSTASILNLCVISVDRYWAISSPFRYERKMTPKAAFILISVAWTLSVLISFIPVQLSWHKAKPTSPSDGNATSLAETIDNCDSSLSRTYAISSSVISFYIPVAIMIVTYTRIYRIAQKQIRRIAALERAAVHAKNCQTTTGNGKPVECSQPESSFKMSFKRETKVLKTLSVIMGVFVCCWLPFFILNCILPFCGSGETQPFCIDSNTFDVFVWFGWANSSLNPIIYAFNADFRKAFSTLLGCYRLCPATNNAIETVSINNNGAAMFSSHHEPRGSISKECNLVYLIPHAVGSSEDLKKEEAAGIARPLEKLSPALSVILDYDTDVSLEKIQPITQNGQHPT

Q: Which inhibition does the source give for COc1cc2c(cc1O)[C@@H]1Cc3ccc(OC)c(O)c3CN1CC2 [SCOULERINE] here?
A: 99.1%

Q: How did the inhibition turn out when COc1c(O)ccc2c1CN1CCc3cc4c(cc3[C@@H]1C2)OCCO4 was run?
A: 22.6%

Q: COc1cc2c(cc1OC)[C@@H]1Cc3ccc(OC)c(OC)c3CN1CC2 [TETRAHYDROPALMATINE] was tested. Which inhibition did it give?
A: 96.9%

Q: Which inhibition does the source give for COc1cc2c(cc1O)[C@@H]1Cc3ccc(O)c(OC)c3CN1CC2 [STEPHOLIDINE] here?
A: 99.8%

Q: With COc1cc2c(cc1O)CCN1Cc3c(ccc(O)c3OC)C[C@@H]21 as the compound, how does the inhibition read?
A: 98.3%

What follows are compounds tested against T2, D(2) dopamine receptor (Homo sapiens, UniProt P14416) (assay: Displacement of [3H]spiperone from dopamine D2 receptor (unknown origin) expressed in human HEK293 cells by liquid scintillation counter). Details: not given.
Type: cell-based

T2 sequence (P14416 whole entry): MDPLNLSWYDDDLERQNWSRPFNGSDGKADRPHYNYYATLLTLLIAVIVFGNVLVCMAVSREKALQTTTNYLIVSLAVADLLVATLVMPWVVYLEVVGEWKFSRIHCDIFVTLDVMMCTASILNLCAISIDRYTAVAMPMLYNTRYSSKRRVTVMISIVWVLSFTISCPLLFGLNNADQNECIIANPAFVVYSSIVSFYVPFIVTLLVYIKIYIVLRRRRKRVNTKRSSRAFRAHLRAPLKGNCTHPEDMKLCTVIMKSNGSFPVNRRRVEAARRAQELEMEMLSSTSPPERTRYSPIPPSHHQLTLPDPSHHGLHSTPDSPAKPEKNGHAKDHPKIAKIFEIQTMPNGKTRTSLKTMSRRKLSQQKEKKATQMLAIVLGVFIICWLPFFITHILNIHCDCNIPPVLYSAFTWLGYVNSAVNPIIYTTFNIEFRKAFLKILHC

Q: Which Ki does the source give for COc1cc2c(cc1O)[C@@H]1Cc3ccc(OC)c(O)c3CN1CC2 [SCOULERINE] here?
A: 214 nM

Q: COc1cc2c(cc1OC)[C@@H]1Cc3ccc(OC)c(OC)c3CN1CC2 [TETRAHYDROPALMATINE] was tested. Which Ki did it give?
A: > 5000 nM

Q: COc1cc2c(cc1O)[C@@H]1Cc3ccc(O)c(OC)c3CN1CC2 [STEPHOLIDINE] was tested. Which Ki did it give?
A: 11 nM

Q: COc1cc2c(cc1O)CCN1Cc3c(ccc(O)c3OC)C[C@@H]21 was tested. Which Ki did it give?
A: 113 nM

These compounds were tested against T3, 5-hydroxytryptamine receptor 1A (Homo sapiens, UniProt P08908) (assay: Displacement of [3H]8-OH-DPAT from 5-HT1A receptor (unknown origin) expressed in HEK293 cells by liquid scintillation counter). Details: not given.
T3 sequence (P08908 whole entry): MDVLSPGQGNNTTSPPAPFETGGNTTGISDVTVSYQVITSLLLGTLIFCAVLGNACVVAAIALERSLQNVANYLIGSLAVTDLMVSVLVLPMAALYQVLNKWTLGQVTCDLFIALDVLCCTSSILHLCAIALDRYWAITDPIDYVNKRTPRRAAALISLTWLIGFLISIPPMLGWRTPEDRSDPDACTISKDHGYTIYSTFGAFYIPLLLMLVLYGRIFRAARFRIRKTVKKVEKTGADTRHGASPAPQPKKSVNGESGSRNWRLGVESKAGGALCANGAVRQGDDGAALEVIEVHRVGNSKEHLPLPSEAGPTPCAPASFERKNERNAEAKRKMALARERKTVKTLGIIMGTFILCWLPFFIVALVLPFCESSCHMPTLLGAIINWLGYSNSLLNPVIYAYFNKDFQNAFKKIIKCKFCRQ
Type: cell-based

Q: For COc1c(O)ccc2c1CN1CCc3cc4c(cc3[C@@H]1C2)OCCO4, which Ki is on record?
A: 208 nM

Q: Which Ki does the source give for COc1cc2c(cc1OC)[C@@H]1Cc3ccc(OC)c(OC)c3CN1CC2 [TETRAHYDROPALMATINE] here?
A: > 5000 nM

Q: With COc1cc2c(cc1O)[C@@H]1Cc3ccc(O)c(OC)c3CN1CC2 [STEPHOLIDINE] as the compound, how does the Ki read?
A: > 5000 nM

Q: With COc1cc2c(cc1O)CCN1Cc3c(ccc(O)c3OC)C[C@@H]21 as the compound, how does the Ki read?
A: > 5000 nM

The compounds below were run against T4, 5-hydroxytryptamine receptor 1A (Homo sapiens) (UniProt P08908) (assay: Inhibition of [3H]8-OH-DPAT binding to 5-HT1A receptor (unknown origin) expressed in HEK293 cells at 10 uM by liquid scintillation counter relative to control). Details: not given.
T4 sequence (whole entry): T3 sequence (P08908 whole entry)
Type: cell-based
In short: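 Membranes of HEK293T stably transfected with 5-HT1A, […], incubated in duplicate 50 min at 30 °C with [3H]8-OH-DPAT in 50 mM Tris, 4 mM MgCl2, pH 7.4. Nonspecific binding with 10 μM WAY100635. Filtration on GF/B, cold Tris/EDTA wash, scintillation counting.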

Q: Which inhibition does the source give for COc1cc2c(cc1O)[C@@H]1Cc3ccc(OC)c(O)c3CN1CC2 [SCOULERINE] here?
A: 14.2%

Q: For COc1c(O)ccc2c1CN1CCc3cc4c(cc3[C@@H]1C2)OCCO4, which inhibition is on record?
A: 90.8%

Q: Which inhibition does the source give for COc1cc2c(cc1OC)[C@@H]1Cc3ccc(OC)c(OC)c3CN1CC2 [TETRAHYDROPALMATINE] here?
A: 84.9%

Q: For COc1cc2c(cc1O)CCN1Cc3c(ccc(O)c3OC)C[C@@H]21, which inhibition is on record?
A: 76.7%

What follows are compounds tested against T5, 5-hydroxytryptamine receptor 2A (Homo sapiens, UniProt P28223) (assay: Displacement of [3H]Ketanserin from 5-HT2A receptor (unknown origin) expressed in HEK293 cells by liquid scintillation counter). Details: not given.
Type: cell-based

T5 sequence (P28223 whole entry): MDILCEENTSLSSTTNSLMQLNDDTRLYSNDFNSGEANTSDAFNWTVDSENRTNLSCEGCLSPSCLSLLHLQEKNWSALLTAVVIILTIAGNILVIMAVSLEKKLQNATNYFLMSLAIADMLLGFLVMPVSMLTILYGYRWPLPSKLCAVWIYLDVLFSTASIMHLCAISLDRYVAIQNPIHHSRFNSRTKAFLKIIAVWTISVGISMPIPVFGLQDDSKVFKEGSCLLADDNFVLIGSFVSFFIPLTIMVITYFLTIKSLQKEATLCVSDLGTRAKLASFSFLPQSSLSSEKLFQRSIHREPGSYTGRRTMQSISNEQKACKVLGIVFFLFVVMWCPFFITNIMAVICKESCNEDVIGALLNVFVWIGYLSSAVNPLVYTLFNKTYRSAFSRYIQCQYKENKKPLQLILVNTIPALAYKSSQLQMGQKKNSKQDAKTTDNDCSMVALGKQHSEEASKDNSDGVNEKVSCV

Q: Which Ki does the source give for COc1c(O)ccc2c1CN1CCc3cc4c(cc3[C@@H]1C2)OCCO4 here?
A: 363 nM

Q: With COc1cc2c(cc1O)CCN1Cc3c(ccc(O)c3OC)C[C@@H]21 as the compound, how does the Ki read?
A: > 5000 nM

The compounds below were run against T2, D(2) dopamine receptor. Details: HEK293, at 10 µM.

Q: COc1cc2c(cc1O)[C@@H]1Cc3ccc(OC)c(O)c3CN1CC2 [SCOULERINE] was tested. Which inhibition did it give?
A: 93.4%

Q: With COc1c(O)ccc2c1CN1CCc3cc4c(cc3[C@@H]1C2)OCCO4 as the compound, how does the inhibition read?
A: 73.1%

Q: How did the inhibition turn out when COc1cc2c(cc1OC)[C@@H]1Cc3ccc(OC)c(OC)c3CN1CC2 [TETRAHYDROPALMATINE] was run?
A: 85.4%

Q: For COc1cc2c(cc1O)[C@@H]1Cc3ccc(O)c(OC)c3CN1CC2 [STEPHOLIDINE], which inhibition is on record?
A: 97.5%

Q: How did the inhibition turn out when COc1cc2c(cc1O)CCN1Cc3c(ccc(O)c3OC)C[C@@H]21 was run?
A: 94.2%

These compounds were tested on Rattus norvegicus (assay: Antipsychotic activity in Sprague-Dawley rat schizophrenia model assessed as inhibition of PCP-induced prepulse inhibition at 0.5 mg/kg, ip administered 10 mins prior testing monitored for 5 mins). Details: not given.
Type: functional, organism-based
Parameters: dose 0.5 mg/kg
In short: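 Male Sprague–Dawley rats (230–280 g) received ip saline or drug 10 min before PCP (5 mg/kg, ip). Acoustic startle PPI was tested 5 min after PCP, after 3-min acclimation: 40 ms, 120 dB white-noise pulse-alone and prepulse+pulse trials, 15–25 s intertrial interval, 74 dB background, about 20 min session. %PPI = [1 − (prepulse+pulse startle)/(pulse-alone startle)] × 100.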

Q: For Cc1nc2n(c(=O)c1CCN1CCC(c3noc4cc(F)ccc34)CC1)CCCC2, which inhibition is on record?
A: Active

The compounds below were run against T1, D(1A) dopamine receptor (assay: Displacement of [3H]SCH23390 from dopamine D1 receptor (unknown origin) expressed in human HEK293 cells by liquid scintillation counter). Details: not given.
Type: cell-based
In short: as §1

Q: COc1cc2c(cc1O)[C@@H]1Cc3ccc(OC)c(O)c3CN1CC2 [SCOULERINE] was tested. Which Ki did it give?
A: 22 nM

Q: How did the Ki turn out when COc1cc2c(cc1OC)[C@@H]1Cc3ccc(OC)c(OC)c3CN1CC2 [TETRAHYDROPALMATINE] was run?
A: 231 nM

Q: How did the Ki turn out when COc1cc2c(cc1O)[C@@H]1Cc3ccc(O)c(OC)c3CN1CC2 [STEPHOLIDINE] was run?
A: 3.4 nM

Q: How did the Ki turn out when COc1cc2c(cc1O)CCN1Cc3c(ccc(O)c3OC)C[C@@H]21 was run?
A: 200 nM

The compounds below were run against T5, 5-hydroxytryptamine receptor 2A (assay: Inhibition of [3H]Ketanserin binding to 5-HT2A receptor (unknown origin) expressed in HEK293 cells at 10 uM by liquid scintillation counter relative to control). Details: not given.
Type: cell-based
In short: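 Membranes of HEK293T stably transfected with 5-HT2A, […], incubated in duplicate 15 min at 37 °C with [3H]ketanserin in 50 mM Tris, 4 mM MgCl2, pH 7.4. […] GF/B filtration, cold wash, scintillation counting.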

Q: Which inhibition does the source give for COc1cc2c(cc1O)[C@@H]1Cc3ccc(OC)c(O)c3CN1CC2 [SCOULERINE] here?
A: 20.9%

Q: Which inhibition does the source give for COc1c(O)ccc2c1CN1CCc3cc4c(cc3[C@@H]1C2)OCCO4 here?
A: 97.3%

Q: COc1cc2c(cc1OC)[C@@H]1Cc3ccc(OC)c(OC)c3CN1CC2 [TETRAHYDROPALMATINE] was tested. Which inhibition did it give?
A: 33%

Q: For COc1cc2c(cc1O)CCN1Cc3c(ccc(O)c3OC)C[C@@H]21, which inhibition is on record?
A: 84%
